According to ChEMBL document CHEMBL4052795, “Synthesis and evaluation of modified chalcone based p53 stabilizing agents” (2017):
The source made the active and inactive calls. The rule behind the calls is not given here.

Key:
CAL-51 = test: Antiproliferative activity against human CAL51 cells assessed as growth inhibition after 3 days by SRB assay; assay type: functional; details: CAL-51, 72 h
Procedure, shortened: (§1)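 Cells treated in duplicate in 96-well format with three-fold serial dilutions from 50 µM; DMSO solvent control, Nutlin-3 positive control. Sulforhodamine B staining after 3 days; GI50 derived from dilution series.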

HCT-116 [1] = test: Antiproliferative activity against human HCT116 cells at 50 uM after 3 days by SRB assay relative to control; assay type: functional; details: HCT-116, 72 h
HCT-116 [2] = test: Antiproliferative activity against human HCT116 cells assessed as growth inhibition after 3 days by SRB assay; assay type: functional; details: HCT-116, 72 h; procedure, shortened: as §1
HCT-116 [3] = test: Antiproliferative activity against human HCT116 cells at 25 uM after 3 days by SRB assay relative to control; assay type: functional; details: HCT-116, 72 h
[4] = molecular target: Cellular tumor antigen p53 (Homo sapiens) (UniProt P04637); test: Induction of p53 stabilization in human HCT116 cells assessed as ratio of p53 expression levels to GAPDH expression levels at 6.25 uM after 4 hrs by immunoblot analysis; assay type: cell-based
Chain of Cellular tumor antigen p53 (Homo sapiens) (P04637 whole entry, looked up): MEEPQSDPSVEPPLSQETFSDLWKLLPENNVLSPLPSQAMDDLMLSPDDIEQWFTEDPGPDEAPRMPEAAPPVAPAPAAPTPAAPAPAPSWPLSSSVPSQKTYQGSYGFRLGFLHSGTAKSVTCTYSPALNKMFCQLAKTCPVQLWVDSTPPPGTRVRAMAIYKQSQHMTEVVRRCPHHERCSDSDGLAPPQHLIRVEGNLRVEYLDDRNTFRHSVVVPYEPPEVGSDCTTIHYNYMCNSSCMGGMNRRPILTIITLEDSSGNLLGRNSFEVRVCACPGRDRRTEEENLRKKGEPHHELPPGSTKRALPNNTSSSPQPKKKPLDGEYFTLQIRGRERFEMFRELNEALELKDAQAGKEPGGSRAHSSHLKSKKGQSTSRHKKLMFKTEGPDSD
Procedure, shortened: (§2)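 HCT116 treated with 6.25, 12.5 or 25 µM for 4 or 8 h; 10 µM Nutlin-3 positive control, DMSO solvent control. Lysates immunoblotted for p53 and GAPDH; band densities quantified, p53 normalized to GAPDH and expressed as fold change versus DMSO.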

[5] = molecular target: Cellular tumor antigen p53 (Homo sapiens) (UniProt P04637); test: Induction of p53 stabilization in human HCT116 cells assessed as ratio of p53 expression levels to GAPDH expression levels at 25 uM after 4 hrs by immunoblot analysis; assay type: cell-based; procedure, shortened: as §2
[6] = molecular target: Cellular tumor antigen p53 (Homo sapiens) (UniProt P04637); test: Induction of p53 stabilization in human HCT116 cells assessed as ratio of p53 expression levels to GAPDH expression levels at 12.5 uM after 8 hrs by immunoblot analysis; assay type: cell-based; procedure, shortened: as §2
[7] = molecular target: Cellular tumor antigen p53 (Homo sapiens) (UniProt P04637); test: Induction of p53 stabilization in human HCT116 cells assessed as ratio of p53 expression levels to GAPDH expression levels at 12.5 uM after 4 hrs by immunoblot analysis; assay type: cell-based; procedure, shortened: as §2
[8] = molecular target: Cellular tumor antigen p53 (Homo sapiens) (UniProt P04637); test: Induction of p53 stabilization in human HCT116 cells assessed as ratio of p53 expression levels to GAPDH expression levels at 25 uM after 8 hrs by immunoblot analysis; assay type: cell-based; procedure, shortened: as §2
[9] = molecular target: Cellular tumor antigen p53 (Homo sapiens) (UniProt P04637); test: Induction of p53 stabilization in human HCT116 cells assessed as ratio of p53 expression levels to GAPDH expression levels after 4 hrs by immunoblot analysis; assay type: cell-based; procedure, shortened: as §2
[10] = molecular target: Cellular tumor antigen p53 (Homo sapiens) (UniProt P04637); test: Induction of p53 stabilization in human HCT116 cells assessed as ratio of p53 expression levels to GAPDH expression levels at 6.25 uM after 8 hrs by immunoblot analysis; assay type: cell-based; procedure, shortened: as §2
[11] = molecular target: Cellular tumor antigen p53 (Homo sapiens) (UniProt P04637); test: Induction of p53 stabilization in human HCT116 cells assessed as ratio of p53 expression levels to GAPDH expression levels after 8 hrs by immunoblot analysis; assay type: cell-based; procedure, shortened: as §2
[12] = molecular target: Cellular tumor antigen p53 (Homo sapiens) (UniProt P04637); test: Induction of p53 stabilization in human HCT116 cells assessed as increase in p53 expression levels at 6.25 to 25 uM after 8 hrs by immunoblot analysis; assay type: cell-based; procedure, shortened: as §2
[13] = molecular target: Cellular tumor antigen p53 (Homo sapiens) (UniProt P04637); test: Induction of p53 stabilization in human HCT116 cells assessed as increase in p53 expression levels at 6.25 to 25 uM after 4 hrs by immunoblot analysis; assay type: cell-based; procedure, shortened: as §2
[14] = molecular target: Cellular tumor antigen p53 (Homo sapiens) (UniProt P04637); test: Induction of p53 stabilization in human HCT116 cells assessed as increase in p53 expression levels at 12.5 uM measured up to 90 mins in presence of varying concentrations of cycloheximide by immunoblot analysis; assay type: cell-based
Procedure, shortened: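 Cycloheximide chase in HCT116: cells given cycloheximide with or without 12.5 µM compound, samples collected at timed points; immunoblot for p53 and alpha-tubulin, p53 normalized to alpha-tubulin.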

Compound	GI50 (HCT-116 [2])	GI50 (CAL-51)	inhibition at 50 µM (HCT-116 [1])	inhibition at 25 µM (HCT-116 [3])	also measured
O=C(/C=C/c1ccccc1[N+](=O)[O-])c1ccccc1	7.69 µM	2.59 µM	100%	100%	–
O=C(/C=C/c1ccccc1)c1ccccc1 [CHALCONE]	3.96 µM	1.85 µM	97.5%	100%	–
Cc1ccc(COc2ccc(C(=O)/C=C/c3ccc(F)cc3)cc2)cc1	> 50 µM	> 50 µM	15.4%	–	–
O=C(/C=C/c1ccccc1Cl)c1ccc(OCc2ccccc2)cc1	14.9 µM	7.1 µM	99.7%	54.5%	–
Cc1ccc(COc2ccc(C(=O)/C=C/c3ccc(Cl)cc3)cc2)cc1	> 50 µM	> 50 µM	16.9%	12.3%	–
COc1ccc(C2=N[C@H](c3ccc(Cl)cc3)[C@H](c3ccc(Cl)cc3)N2C(=O)N2CCNC(=O)C2)c(OC(C)C)c1	1.52 µM	–	–	–	–
O=C(/C=C/c1ccc([N+](=O)[O-])cc1)c1ccccc1	3.13 µM	1.21 µM	100%	99.7%	–
O=C(/C=C/c1ccccc1)c1ccc(OCc2ccccc2)cc1	> 50 µM	28.9 µM	33.8%	24.3%	–
O=C(/C=C/c1ccc(Cl)cc1)c1ccc(OCc2ccccc2)cc1	> 50 µM	> 50 µM	–	0.3%	–
O=C(/C=C/c1cccc([N+](=O)[O-])c1)c1ccccc1	4.47 µM	1.08 µM	99.7%	100%	–
O=C(/C=C/c1ccc(F)cc1)c1ccc(OCc2ccccc2)cc1	> 50 µM	> 50 µM	–	–	–
O=C(/C=C/c1ccc(OCc2ccccc2)cc1)c1ccccc1	> 50 µM	24.7 µM	49.5%	52.3%	–
COc1cc(/C=C/C(=O)c2ccccc2)cc(OC)c1OC	0.473 µM	0.78 µM	99.7%	99.4%	–

Further lines, with some results ahead:

GI50 (HCT-116 [2])	Compound	GI50 (CAL-51)	inhibition at 50 µM (HCT-116 [1])	inhibition at 25 µM (HCT-116 [3])	also measured
16.5 µM	O=C(/C=C/c1ccc(Cl)cc1)c1ccccc1 [4-CHLORO CHALCONE]	5.85 µM	100%	97.5%	Ratio [4]: 1.24; Ratio [5]: 3.62; Ratio [6]: 1.15; Ratio [7]: 3.1; Ratio [8]: 1.76; Activity [9]: Dose-dependent effect; Ratio [10]: 1.38; Activity [11]: Dose-dependent effect
> 100 µM	COc1ccc(CCC(=O)c2ccccc2)cc1	–	–	–	Activity [12]: inactive; Activity [13]: inactive
36.9 µM	COc1ccc(/C=C/C(=O)c2ccc(OCc3ccccc3)cc2)cc1	> 50 µM	13.2%	9.5%	–
3.86 µM	COc1ccc(/C=C/C(=O)c2ccccc2)cc1 [4-METHOXY CHALCONE]	2.69 µM	99.7%	100%	Activity [14]: Active; Ratio [4]: 1.11; Ratio [5]: 1.53; Ratio [6]: 1.2; Ratio [7]: 1.41; Ratio [8]: 1.7; Activity [9]: Dose-dependent effect; Ratio [10]: 1.34; Activity [11]: Dose-dependent effect
3.57 µM	COc1ccc(C(=O)/C=C/c2ccccc2)cc1 [4'-METHOXYCHALCONE]	3.33 µM	98.2%	99.7%	–
35.4 µM	COc1cccc(/C=C/C(=O)c2ccc(OCc3ccccc3)cc2)c1	13.7 µM	76%	35.4%	–
> 50 µM	Cc1ccc(COc2ccc(C(=O)/C=C/c3ccccc3)cc2)cc1	43.2 µM	–	4%	–
